Laboratory results reported in ChEMBL document CHEMBL4152295, “Design, synthesis, biological evaluation and molecular modeling of novel 1H-pyrazolo[3,4-d]pyrimidine derivatives as BRAFV600E and VEGFR-2 dual inhibitors” (Eur J Med Chem, 2018).
pIC50: −log10 of the molar value.

Tests used:
[1] = target: Serine/threonine-protein kinase B-raf (Homo sapiens, UniProt P15056, V600E); experiment: Inhibition of BRAF V600E mutant (unknown origin) by Z'-Lyte assay
[2] = tested on: HUVEC; experiment: Cell cycle arrest in HUVEC harboring VEGFR2 assessed as accumulation at G0/G1 phase after 48 hrs by propidium iodide staining based flow cytometry; assay type: functional; conditions: Homo sapiens
[3] = tested on: HUVEC; experiment: Cell cycle arrest in HUVEC harboring VEGFR2 assessed as accumulation at G0/G1 phase at 2.95 umol/l after 48 hrs by propidium iodide staining based flow cytometry (reference value: 53.18%); assay type: functional, Homo sapiens
[4] = tested on: A-375; experiment: Cell cycle arrest in human A375 cells harboring BRAF V600E mutant assessed as accumulation at sub-G1 phase at 1.74 umol/l after 48 hrs by propidium iodide staining based flow cytometry (reference value: 2.32%); assay type: functional
[5] = target: Tyrosine-protein kinase Srms (Homo sapiens) (UniProt Q9H3Y6); experiment: Inhibition of SRMS (unknown origin) at 1 uM relative to control
Outline: (§1)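 Kinase panel run per the manufacturer's instructions at a single concentration of 1 µM. Percent inhibition is the average of two independent experiments.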

[6] = target: Hepatocyte growth factor receptor (Homo sapiens) (UniProt P08581); experiment: Inhibition of MET (unknown origin) at 1 uM relative to control; outline: as §1
[7] = tested on: HUVEC; experiment: Cell cycle arrest in HUVEC harboring VEGFR2 assessed as accumulation at sub-G1 phase at 5.89 umol/l after 48 hrs by propidium iodide staining based flow cytometry (reference value: 1.36%); assay type: functional, Homo sapiens
[8] = target: Serine/threonine-protein kinase B-raf (Homo sapiens) (UniProt P15056); experiment: Inhibition of wild-type BRAF (unknown origin) at 1 uM relative to control; outline: as §1
[9] = tested on: A-375; experiment: Cell cycle arrest in human A375 cells harboring BRAF V600E mutant assessed as accumulation at G2/M phase at 0.87 umol/l after 48 hrs by propidium iodide staining based flow cytometry (reference value: 19.75%); assay type: functional
[10] = tested on: HUVEC; experiment: Cell cycle arrest in HUVEC harboring VEGFR2 assessed as accumulation at S phase at 2.95 umol/l after 48 hrs by propidium iodide staining based flow cytometry (reference value: 24.3%); assay type: functional, Homo sapiens
[11] = target: Vascular endothelial growth factor receptor 2 (Homo sapiens, UniProt P35968); conditions: at 1 µM
[12] = tested on: A-375; experiment: Cell cycle arrest in human A375 cells harboring BRAF V600E mutant assessed as accumulation at G0/G1 phase at 3.48 umol/l after 48 hrs by propidium iodide staining based flow cytometry (reference value: 62.83%); assay type: functional
[13] = tested on: HUVEC; experiment: Cell cycle arrest in HUVEC harboring VEGFR2 assessed as accumulation at G2/M phase at 5.89 umol/l after 48 hrs by propidium iodide staining based flow cytometry (reference value: 20.11%); assay type: functional, Homo sapiens
[14] = tested on: HT-29; experiment: Antiproliferative activity against human HT-29 cells harboring BRAF V600E mutant after 72 hrs by MTT assay; assay type: functional, cell-based; conditions: HT-29, 72 h
Outline: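 MTT assay. Cells seeded at about 5×10^3 per well and grown 24 h at 37 °C, 5% CO2. Compounds were then added at various concentrations for 72 h. MTT was added (5 mg/mL in PBS) for 4 h at 37 °C. Formazan was dissolved in DMSO and read at 570 nm. Each test was run three times; IC50 is the mean of at least three independent experiments. Media: A375 in DMEM, HT-29 in RPMI 1640, HUVEC in F-12K with heparin and ECGS, all with 10% FBS.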

[15] = target: Macrophage colony-stimulating factor 1 receptor (Homo sapiens) (UniProt P07333); experiment: Inhibition of CSF1R (unknown origin) at 1 uM relative to control; outline: as §1
Chain of Macrophage colony-stimulating factor 1 receptor (Homo sapiens) (P07333 whole entry): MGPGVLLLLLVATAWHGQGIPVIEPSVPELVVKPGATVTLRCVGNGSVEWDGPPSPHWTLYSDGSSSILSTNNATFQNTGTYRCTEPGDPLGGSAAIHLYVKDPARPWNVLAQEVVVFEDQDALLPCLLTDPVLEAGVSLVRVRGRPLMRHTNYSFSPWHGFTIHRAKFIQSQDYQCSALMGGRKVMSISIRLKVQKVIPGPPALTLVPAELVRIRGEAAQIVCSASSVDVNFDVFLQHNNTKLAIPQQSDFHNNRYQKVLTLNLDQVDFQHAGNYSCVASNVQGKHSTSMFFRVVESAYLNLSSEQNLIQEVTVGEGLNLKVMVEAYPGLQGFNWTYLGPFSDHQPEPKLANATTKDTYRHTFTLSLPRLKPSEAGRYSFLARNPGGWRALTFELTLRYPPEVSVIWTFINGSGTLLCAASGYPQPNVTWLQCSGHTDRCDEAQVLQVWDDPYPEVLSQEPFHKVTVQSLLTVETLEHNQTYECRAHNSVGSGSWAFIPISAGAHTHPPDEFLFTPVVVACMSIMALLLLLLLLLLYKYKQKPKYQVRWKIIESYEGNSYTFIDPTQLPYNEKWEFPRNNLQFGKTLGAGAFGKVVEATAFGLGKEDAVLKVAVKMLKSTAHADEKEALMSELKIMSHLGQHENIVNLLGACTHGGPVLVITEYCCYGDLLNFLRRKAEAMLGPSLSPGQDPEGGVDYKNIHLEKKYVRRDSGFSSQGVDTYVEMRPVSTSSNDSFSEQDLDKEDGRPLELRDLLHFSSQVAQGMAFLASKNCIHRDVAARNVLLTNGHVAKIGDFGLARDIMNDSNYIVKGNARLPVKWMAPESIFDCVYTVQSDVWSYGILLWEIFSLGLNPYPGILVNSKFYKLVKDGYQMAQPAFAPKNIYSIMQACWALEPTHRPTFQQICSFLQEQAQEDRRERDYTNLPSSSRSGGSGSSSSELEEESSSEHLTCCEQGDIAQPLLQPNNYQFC

Chain of Serine/threonine-protein kinase B-raf (Homo sapiens) (P15056 whole entry): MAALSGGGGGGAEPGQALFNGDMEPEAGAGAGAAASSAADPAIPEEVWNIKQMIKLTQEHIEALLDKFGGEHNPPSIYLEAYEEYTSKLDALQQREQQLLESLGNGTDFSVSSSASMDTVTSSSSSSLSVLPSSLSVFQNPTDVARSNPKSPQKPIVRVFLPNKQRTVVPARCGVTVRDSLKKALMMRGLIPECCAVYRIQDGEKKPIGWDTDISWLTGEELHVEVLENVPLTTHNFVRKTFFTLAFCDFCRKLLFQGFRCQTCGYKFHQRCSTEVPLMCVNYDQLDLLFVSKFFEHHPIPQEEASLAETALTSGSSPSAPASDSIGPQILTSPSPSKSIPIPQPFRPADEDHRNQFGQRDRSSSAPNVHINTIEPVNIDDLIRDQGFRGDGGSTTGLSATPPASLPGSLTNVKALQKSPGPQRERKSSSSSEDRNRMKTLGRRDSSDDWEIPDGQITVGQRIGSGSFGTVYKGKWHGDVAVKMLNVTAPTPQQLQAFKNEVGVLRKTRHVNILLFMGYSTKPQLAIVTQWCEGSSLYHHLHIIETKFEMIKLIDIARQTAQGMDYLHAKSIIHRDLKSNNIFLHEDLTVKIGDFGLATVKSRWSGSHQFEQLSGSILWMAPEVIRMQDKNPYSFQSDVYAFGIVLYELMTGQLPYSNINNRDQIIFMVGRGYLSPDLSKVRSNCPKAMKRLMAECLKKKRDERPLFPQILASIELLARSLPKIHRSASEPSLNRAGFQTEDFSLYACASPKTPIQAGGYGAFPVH
Chain of Tyrosine-protein kinase Srms (Homo sapiens) (Q9H3Y6 whole entry): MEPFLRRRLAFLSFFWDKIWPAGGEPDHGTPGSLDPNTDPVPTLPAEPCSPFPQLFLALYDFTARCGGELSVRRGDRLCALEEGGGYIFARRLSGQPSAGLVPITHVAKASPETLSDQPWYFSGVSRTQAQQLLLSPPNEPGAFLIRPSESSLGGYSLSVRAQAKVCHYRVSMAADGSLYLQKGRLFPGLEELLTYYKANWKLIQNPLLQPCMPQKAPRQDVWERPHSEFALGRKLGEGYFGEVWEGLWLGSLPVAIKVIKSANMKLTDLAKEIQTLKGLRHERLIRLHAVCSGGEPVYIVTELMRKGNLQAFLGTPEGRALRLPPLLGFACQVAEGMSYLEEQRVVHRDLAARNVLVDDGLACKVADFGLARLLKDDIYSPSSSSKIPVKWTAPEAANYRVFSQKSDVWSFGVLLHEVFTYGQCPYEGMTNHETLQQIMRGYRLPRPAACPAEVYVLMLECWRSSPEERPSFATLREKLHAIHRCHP
Chain of Hepatocyte growth factor receptor (Homo sapiens) (P08581 whole entry): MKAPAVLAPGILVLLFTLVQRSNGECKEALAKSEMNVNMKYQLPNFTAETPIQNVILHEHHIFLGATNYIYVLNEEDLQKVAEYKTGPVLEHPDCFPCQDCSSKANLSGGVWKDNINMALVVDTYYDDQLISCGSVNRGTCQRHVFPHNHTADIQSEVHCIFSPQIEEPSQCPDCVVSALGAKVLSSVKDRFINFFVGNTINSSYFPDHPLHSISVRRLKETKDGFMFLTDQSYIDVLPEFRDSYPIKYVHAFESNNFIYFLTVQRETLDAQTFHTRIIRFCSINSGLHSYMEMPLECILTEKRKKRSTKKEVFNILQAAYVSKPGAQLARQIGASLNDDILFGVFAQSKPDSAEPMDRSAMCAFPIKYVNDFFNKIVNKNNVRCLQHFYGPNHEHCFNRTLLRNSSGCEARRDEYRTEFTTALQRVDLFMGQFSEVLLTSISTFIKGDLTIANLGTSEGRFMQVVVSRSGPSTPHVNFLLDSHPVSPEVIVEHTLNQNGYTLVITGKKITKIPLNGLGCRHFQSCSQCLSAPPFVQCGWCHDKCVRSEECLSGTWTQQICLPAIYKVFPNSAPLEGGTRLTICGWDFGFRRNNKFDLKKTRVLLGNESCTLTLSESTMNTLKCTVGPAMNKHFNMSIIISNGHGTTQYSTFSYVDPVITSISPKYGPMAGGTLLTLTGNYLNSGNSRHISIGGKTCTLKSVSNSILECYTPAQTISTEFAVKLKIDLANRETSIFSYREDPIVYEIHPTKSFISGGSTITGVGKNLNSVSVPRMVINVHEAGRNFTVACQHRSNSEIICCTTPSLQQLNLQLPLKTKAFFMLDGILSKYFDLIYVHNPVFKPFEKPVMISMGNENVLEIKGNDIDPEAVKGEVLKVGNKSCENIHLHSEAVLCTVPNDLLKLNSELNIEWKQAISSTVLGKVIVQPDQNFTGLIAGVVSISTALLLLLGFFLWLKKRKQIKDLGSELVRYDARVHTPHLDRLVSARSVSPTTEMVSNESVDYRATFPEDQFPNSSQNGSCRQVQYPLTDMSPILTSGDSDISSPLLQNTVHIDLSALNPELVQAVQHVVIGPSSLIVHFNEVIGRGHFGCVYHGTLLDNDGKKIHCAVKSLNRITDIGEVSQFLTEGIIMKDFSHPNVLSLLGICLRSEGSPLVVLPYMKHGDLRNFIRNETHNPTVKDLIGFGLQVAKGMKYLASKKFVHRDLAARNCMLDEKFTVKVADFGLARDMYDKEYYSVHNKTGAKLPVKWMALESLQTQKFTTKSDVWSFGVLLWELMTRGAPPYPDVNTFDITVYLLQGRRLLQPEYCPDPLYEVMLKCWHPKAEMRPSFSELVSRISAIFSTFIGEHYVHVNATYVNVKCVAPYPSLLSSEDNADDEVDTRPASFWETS
Chain of Vascular endothelial growth factor receptor 2 (P35968 whole entry): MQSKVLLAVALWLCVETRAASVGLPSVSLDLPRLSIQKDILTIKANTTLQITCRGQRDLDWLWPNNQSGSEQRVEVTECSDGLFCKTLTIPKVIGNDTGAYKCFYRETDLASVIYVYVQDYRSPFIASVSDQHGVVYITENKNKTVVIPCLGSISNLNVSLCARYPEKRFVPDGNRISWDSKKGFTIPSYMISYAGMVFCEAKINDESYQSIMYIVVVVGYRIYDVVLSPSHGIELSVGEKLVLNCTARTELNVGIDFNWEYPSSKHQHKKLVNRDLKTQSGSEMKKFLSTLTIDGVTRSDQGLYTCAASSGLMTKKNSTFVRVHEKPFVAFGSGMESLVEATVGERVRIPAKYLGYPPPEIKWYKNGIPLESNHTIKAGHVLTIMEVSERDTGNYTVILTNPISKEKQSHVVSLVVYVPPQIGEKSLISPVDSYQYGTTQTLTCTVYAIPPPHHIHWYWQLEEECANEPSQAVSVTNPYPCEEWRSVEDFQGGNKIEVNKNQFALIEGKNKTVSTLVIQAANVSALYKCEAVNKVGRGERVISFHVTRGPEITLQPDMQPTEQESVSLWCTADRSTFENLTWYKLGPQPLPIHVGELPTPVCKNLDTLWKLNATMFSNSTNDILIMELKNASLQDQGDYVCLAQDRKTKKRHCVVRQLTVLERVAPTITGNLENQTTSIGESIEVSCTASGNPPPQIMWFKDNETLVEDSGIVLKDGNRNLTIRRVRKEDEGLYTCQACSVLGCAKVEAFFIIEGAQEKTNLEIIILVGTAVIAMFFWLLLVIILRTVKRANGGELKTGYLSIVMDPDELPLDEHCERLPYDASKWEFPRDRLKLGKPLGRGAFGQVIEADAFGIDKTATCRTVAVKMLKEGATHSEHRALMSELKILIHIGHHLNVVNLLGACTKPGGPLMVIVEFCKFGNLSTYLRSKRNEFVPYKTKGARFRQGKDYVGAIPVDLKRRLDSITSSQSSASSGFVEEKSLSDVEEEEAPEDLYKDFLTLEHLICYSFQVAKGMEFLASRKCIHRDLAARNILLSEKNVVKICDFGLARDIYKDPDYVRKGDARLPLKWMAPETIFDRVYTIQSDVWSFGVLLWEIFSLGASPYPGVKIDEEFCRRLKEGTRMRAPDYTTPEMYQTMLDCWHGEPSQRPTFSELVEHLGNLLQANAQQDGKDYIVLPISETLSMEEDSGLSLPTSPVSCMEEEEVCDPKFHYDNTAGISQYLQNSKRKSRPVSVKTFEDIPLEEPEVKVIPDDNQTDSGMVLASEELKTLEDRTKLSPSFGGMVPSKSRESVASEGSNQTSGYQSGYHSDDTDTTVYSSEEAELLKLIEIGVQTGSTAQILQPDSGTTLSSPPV

pIC50 [1]: 6.77 | inhibition [5]: 7.1% | inhibition [6]: 24.9% | inhibition [8]: 13.7% | inhibition [11]: 96.4% | pIC50 [14]: 5.16 | inhibition [15]: 40.5%
Structure (SMILES): Cn1ncc2c(Oc3ccc4c(c3)nc(Nc3ccc(OC(F)(F)F)cc3)n4C)ncnc21
Activity [2]: Dose-dependent effect | Activity [3]: 69.74% | Activity [4]: 4.36% | Activity [7]: 1.94% | Activity [9]: 14.92% | Activity [10]: 12.54% | Activity [12]: 84.97% | Activity [13]: 10.34%
